Assay results taken from ChEMBL document CHEMBL5385937.
Blank lines part the entries; values can stand above or below the compound they belong to. Activity calls are given as the source filed them. No cut-off for these calls is given here.

Assays:
[1] = target: Indoleamine 2,3-dioxygenase 1 (Homo sapiens) (UniProt P14902); assay: Inhibition of IDO1 in human BXPC-3 cells assessed as reduction in IFNgamma induced kynurenine level at 10 uM incubated for 48 hrs by LC-MS analysis; format: cell-based
In short: (§1)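 BxPC-3 cells were seeded at 20,000/well in phenol-red-free medium. After 24 h, 50 ng/mL IFN-γ and 380 μM Trp were added together with compound for 48 h. Supernatant was acidified with trichloroacetic acid (7% final), kept 15 min at room temperature and centrifuged. Kyn and Trp were quantified by HPLC-MS/MS.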

[2] = target: Indoleamine 2,3-dioxygenase 1 (Homo sapiens) (UniProt P14902); assay: Inhibition of recombinant human IDO1 expressed in Escherichia coli BL21(DE3) preincubated for 40 mins followed by Trp addition and measured after 60 mins by LC-MS analysis; conditions: time 100.0 min
[3] = target: Indoleamine 2,3-dioxygenase 1 (Homo sapiens) (UniProt P14902); assay: Inhibition of IDO1 in human BXPC-3 cells assessed as increase in Trp level at 10 uM incubated for 48 hrs in presence of IFNgamma by LC-MS analysis; format: cell-based; in short: as §1
[4] = target: T1, Bifunctional epoxide hydrolase 2 (Homo sapiens) (UniProt P34913); conditions: HAP1, dose 500.0 nM
T1 sequence (whole entry): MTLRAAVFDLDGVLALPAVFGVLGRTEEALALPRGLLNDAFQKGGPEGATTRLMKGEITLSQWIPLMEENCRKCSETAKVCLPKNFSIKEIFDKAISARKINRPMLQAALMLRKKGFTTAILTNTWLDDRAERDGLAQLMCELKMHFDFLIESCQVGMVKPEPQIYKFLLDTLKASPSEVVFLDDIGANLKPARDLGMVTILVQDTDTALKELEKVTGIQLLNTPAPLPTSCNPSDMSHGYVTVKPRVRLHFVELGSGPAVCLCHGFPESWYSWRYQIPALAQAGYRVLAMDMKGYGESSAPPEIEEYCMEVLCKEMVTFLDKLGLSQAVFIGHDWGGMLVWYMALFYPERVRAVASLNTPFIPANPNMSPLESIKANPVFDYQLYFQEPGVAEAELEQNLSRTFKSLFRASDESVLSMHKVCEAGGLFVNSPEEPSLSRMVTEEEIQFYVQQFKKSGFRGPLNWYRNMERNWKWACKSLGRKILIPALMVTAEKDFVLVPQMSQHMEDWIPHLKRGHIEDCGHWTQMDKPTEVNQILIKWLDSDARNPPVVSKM

[5] = target: Indoleamine 2,3-dioxygenase 1 (Homo sapiens) (UniProt P14902); assay: Inhibition of IDO1 in human HeLa cells assessed as reduction in IFNgamma induced IDO1 protein expression level incubated for 24 hrs by immunoblotting analysis; format: cell-based
In short: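 HeLa cells were plated at 250,000/well and grown 24 h, then exposed to 50 ng/mL IFN-γ and compound for 24 h. Cells were lysed in Laemmli buffer and 20–100 μg protein was resolved on 10% gels. Blots were probed with anti-IDO1 (1:5,000) and IRDye secondaries. IDO1 was normalized to vinculin; mean ± SD, n = 4.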

[6] = target: Indoleamine 2,3-dioxygenase 1 (Homo sapiens) (UniProt P14902); assay: Inhibition of IDO1 in human HeLa cells assessed as reduction in IFNgamma induced IDO1 mRNA expression level incubated for 24 hrs by qPCR analysis; format: cell-based
In short: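 HeLa cells were plated at 250,000/well and grown 24 h, then treated with 50 ng/mL IFN-γ plus compound for 24 h. Total RNA was extracted with on-column DNase digestion, and cDNA was made from 800 ng RNA. IDO1 mRNA was quantified by qPCR; mean ± SD, n = 3.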

[7] = target: Indoleamine 2,3-dioxygenase 1 (Homo sapiens) (UniProt P14902); assay: Inhibition of IDO1 in human BXPC-3 cells assessed as reduction in IFNgamma induced Trp level at 5 uM pretreated with IFNgamma for 24 hrs followed by compound addition for 30 mins prior to Trp addition and measured after 30 mins by HPLC-MS/MS analysis; format: cell-based; conditions: time 25.0 hrs
In short: (§2)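 BxPC-3 cells were kept in Trp-free RPMI for 48 h, then given 50 ng/mL IFN-γ with starvation continued another 24 h. Medium was replaced by Trp-free medium containing compound for 30 min. 50 μM Trp was then added for 30 min. Supernatant Trp was measured by HPLC-MS/MS after 7% trichloroacetic acid precipitation; mean ± SD, n = 3.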

[8] = target: Indoleamine 2,3-dioxygenase 1 (Homo sapiens) (UniProt P14902); assay: Inhibition of IDO1 in HEK293T cells assessed as reduction in IFNgamma induced IDO1 protein expression incubated for 48 hrs; format: cell-based
[9] = target: Indoleamine 2,3-dioxygenase 1 (Homo sapiens) (UniProt P14902); assay: Inhibition of IDO1 in human BXPC-3 cells assessed as reduction in IFNgamma induced Trp level at 5 mM pretreated with IFNgamma for 24 hrs followed by compound addition for 30 mins prior to Trp addition and measured after 30 mins by HPLC-MS/MS analysis; format: cell-based; conditions: time 25.0 hrs; in short: as §2

Sequence of Indoleamine 2,3-dioxygenase 1 (Homo sapiens) (P14902 whole entry, looked up): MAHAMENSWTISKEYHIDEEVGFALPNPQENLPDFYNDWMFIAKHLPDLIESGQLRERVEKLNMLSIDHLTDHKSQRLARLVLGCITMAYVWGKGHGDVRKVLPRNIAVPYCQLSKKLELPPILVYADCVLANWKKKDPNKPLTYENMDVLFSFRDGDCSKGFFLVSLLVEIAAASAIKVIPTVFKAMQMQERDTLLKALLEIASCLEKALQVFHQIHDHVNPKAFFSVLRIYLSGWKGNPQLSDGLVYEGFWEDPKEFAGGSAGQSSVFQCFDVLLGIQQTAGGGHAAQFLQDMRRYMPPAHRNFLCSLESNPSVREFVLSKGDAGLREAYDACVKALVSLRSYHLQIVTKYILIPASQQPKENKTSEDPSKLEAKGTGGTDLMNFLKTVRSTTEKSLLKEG

inhibition [1]: Active
inhibition [2]: inactive
inhibition [3]: Dose-Dependent Effect
Compound: O=C(c1cn(CCOc2ccc3c(c2)OCO3)c2ccc(Br)cc12)C(F)(F)F

inhibition [4]: Active
Compound: NS(=O)(=O)NCCNc1nonc1/C(=N/O)Nc1ccc(F)c(Br)c1

inhibition [5]: inactive
inhibition [6]: inactive
inhibition [7]: inactive
inhibition [2]: inactive
inhibition [8]: inactive
Compound: O=C(Cn1cc(C(=O)C(F)(F)F)c2cc(Br)ccc21)NC1CCCCCC1

inhibition [9]: Active
Compound: CC(C)C[C@H](N)C(=O)O
